Experimental data taken from ChEMBL document CHEMBL1153359, “Synthesis and biological evaluation of N4-(hetero)arylsulfonylquinoxalinones as HIV-1 reverse transcriptase inhibitors” (Bioorg Med Chem, 2009).

Test system: Human immunodeficiency virus 1
Test: Inhibition of HIV1 replication in human 293T cells preincubated 15 mins prior to infection measured after 48 hrs postinfection by luciferase reporter gene assay
Assay type: functional, organism-based
Conditions: Human immunodeficiency virus 1, HEK-293T
Outline: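 Pseudotyped virus was made by co-transfecting 293 cells with the env-deficient HIV-1 luciferase vector pNL4-3.luc.R-E- and a VSV-G plasmid (modified calcium phosphate method). 293ET target cells were seeded at 6 × 10⁴ per well the day before infection. Compound was added 15 min before the VSVG/HIV-1 virus, with a solvent-only control. Cells were lysed 48 h post-infection.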

O=C1CN(S(=O)(=O)c2cccc3cccnc23)c2cc(F)ccc2N1
IC50: 980 nM

CC1C(=O)Nc2ccc(F)cc2N1S(=O)(=O)c1cccc2cccnc12 (stereo unspecified)
IC50: 7000 nM

CCC1C(=O)Nc2ccc(Cl)cc2N1S(=O)(=O)c1cccc2cccnc12 (stereo unspecified)
IC50: > 100000 nM

COC(=O)c1sccc1S(=O)(=O)N1CC(=O)Nc2ccc(Cl)cc21
IC50: 830 nM

COC(=O)c1sccc1S(=O)(=O)N1c2cc(Cl)ccc2NC(=O)C1C (stereo unspecified)
IC50: 200 nM

CCC1C(=O)Nc2ccc(Cl)cc2N1S(=O)(=O)c1ccsc1C(=O)OC (stereo unspecified)
IC50: 6300 nM

COC(=O)c1sccc1S(=O)(=O)N1CC(=O)Nc2cc(C(F)(F)F)ccc21
IC50: > 100000 nM

O=C1CN(S(=O)(=O)c2cccc3cccnc23)c2ccc(C(F)(F)F)cc2N1
IC50: > 100000 nM

COC(=O)CC1C(=O)Nc2ccc(F)cc2N1S(=O)(=O)c1ccsc1C(=O)OC (stereo unspecified)
IC50: > 100000 nM

CC1C(=O)Nc2ccc(F)cc2N1S(=O)(=O)c1cc(Cl)sc1Cl (stereo unspecified)
IC50: > 100000 nM

CCC1C(=O)Nc2ccc(F)cc2N1S(=O)(=O)c1ccsc1C(=O)OC (stereo unspecified)
IC50: 5000 nM

N#Cc1cccc(S(=O)(=O)N2CC(=O)Nc3ccc(F)cc32)c1
IC50: > 100000 nM

O=C1CN(S(=O)(=O)c2cccc3cccnc23)c2cc(Cl)ccc2N1
IC50: 330 nM

CC1C(=O)Nc2ccc(F)cc2N1S(=O)(=O)c1cccc(C#N)c1 (stereo unspecified)
IC50: 55000 nM

COC(=O)c1sccc1S(=O)(=O)N1CC(=O)Nc2ccc(F)cc21
IC50: 2020 nM

COC(=O)c1sccc1S(=O)(=O)N1c2cc(F)ccc2NC(=O)C1C (stereo unspecified)
IC50: 200 nM

CC1C(=O)Nc2ccc(Cl)cc2N1S(=O)(=O)c1cccc2cccnc12 (stereo unspecified)
IC50: 650 nM

CC1C(=O)Nc2ccc(F)cc2N1S(=O)(=O)c1ccc([N+](=O)[O-])cc1 (stereo unspecified)
IC50: > 100000 nM

COC(=O)c1sccc1S(=O)(=O)N1c2cc(F)ccc2NC(=O)C1CCSC (stereo unspecified)
IC50: > 100000 nM

O=C1Nc2ccc(Cl)cc2[C@@](C#CC2CC2)(C(F)(F)F)O1 [EFAVIRENZ]
IC50: 1.3 nM

Cc1cn([C@H]2C[C@H](N=[N+]=[N-])[C@@H](CO)O2)c(=O)[nH]c1=O [ZIDOVUDINE]
IC50: 48 nM
